From ChEMBL document CHEMBL2203029, “Discovery and Structural Modification of 1-Phenyl-3-(1-phenylethyl)urea Derivatives as Inhibitors of Complement” (ACS Med Chem Lett, 2012)
In brackets after ≈: the same amount, converted by molar mass. Activity calls are given as the source filed them. The rule behind the calls is not given here.

Tests used:
[1] = (§1) Inhibition of complement system in human fetal serum assessed as inhibition of hemolysis incubated for 1 hr by spectrophotometric analysis
Homo sapiens [2] = species on record: Homo sapiens; assay: as §1
Homo sapiens [3] = species on record: Homo sapiens; assay: Inhibition of complement system in human fetal serum assessed as inhibition of hemolysis at 100 ug/mL incubated for 1 hr by spectrophotometric analysis
[4] = Inhibition of alternative complement system in human serum assessed as inhibition of C9 deposition incubated for 1 hr by ELISA; type: cell-free
In short: (§2)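 Normal human serum was added to coated plates and incubated with a range of inhibitor concentrations. The coating set the pathway: IgM for the classical pathway, mannan for the lectin pathway, and zymosan for the alternative pathway. C3, C4 and C9 deposition were then measured on the plates.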

Homo sapiens [5] = species on record: Homo sapiens; assay: Inhibition of alternative complement system in human serum assessed as inhibition of C4 activation incubated for 1 hr by ELISA; type: cell-free; in short: as §2
[6] = Inhibition of classical complement system in human serum assessed as inhibition of C9 deposition incubated for 1 hr by ELISA; type: cell-free; in short: as §2
Homo sapiens [7] = species on record: Homo sapiens; assay: Inhibition of classical complement system in human serum assessed as inhibition of C3 activation incubated for 1 hr by ELISA; type: cell-free; in short: as §2
[8] = Inhibition of lectin pathway in human serum assessed as inhibition of C4 activation incubated for 1 hr by ELISA; type: cell-free; in short: as §2
Homo sapiens [9] = species on record: Homo sapiens; assay: Inhibition of alternative complement system in human serum assessed as inhibition of C9 deposition at 10 ug/mL incubated for 1 hr by ELISA; type: cell-free
Homo sapiens [10] = species on record: Homo sapiens; assay: Inhibition of classical complement system in human serum assessed as inhibition of C4 activation incubated for 1 hr by ELISA; type: cell-free; in short: as §2
[11] = Inhibition of lectin pathway in human serum assessed as inhibition of C3 activation incubated for 1 hr by ELISA; type: cell-free; in short: as §2
[12] = Inhibition of lectin pathway in human serum assessed as inhibition of C9 deposition incubated for 1 hr by ELISA; type: cell-free; in short: as §2
Homo sapiens [13] = species on record: Homo sapiens; assay: Inhibition of classical complement system in human serum assessed as inhibition of C9 deposition at 10 ug/mL incubated for 1 hr by ELISA; type: cell-free
[14] = Inhibition of lectin pathway in human serum assessed as inhibition of C9 deposition at 10 ug/mL incubated for 1 hr by ELISA; type: cell-free
Homo sapiens [15] = species on record: Homo sapiens; assay: Inhibition of alternative complement system in human serum assessed as inhibition of C3 activation incubated for 1 hr by ELISA; type: cell-free; in short: as §2
Homo sapiens [16] = species on record: Homo sapiens; assay: Inhibition of complement system in human fetal serum assessed as inhibition of hemolysis at 10 ug/mL incubated for 1 hr by spectrophotometric analysis

| SMILES | IC50 [1] | further results |
| --- | --- | --- |
| COc1ccc(NC(=O)N[C@@H](C)c2ccccc2)cc1OC(C)C | 10600 nM | – |
| CCCCOc1cc(NC(=O)N2CCCC2c2ccccc2)ccc1OC (configuration not stated) | 105 nM | – |
| CCCCOc1cc(NC(=O)NC2CCc3ccccc32)ccc1OC (configuration not stated) | – | inhibition (Homo sapiens [2]): inactive |
| COc1ccc(NC(=O)NCc2cccc(-c3ccccc3)c2)cc1OC | – | inhibition (Homo sapiens [3]): inactive |
| CCOc1cc(NC(=O)N[C@@H](C)c2ccccc2)ccc1OC | 2860 nM | – |
| CCOc1ccc(NC(=O)N[C@@H](C)c2ccccc2)cc1OC | – | inhibition (Homo sapiens [3]): inactive |
| COc1ccc(NC(=O)N[C@@H](C)c2ccccc2[N+](=O)[O-])cc1OCCCC(C)C | 368 nM | – |
| CCCCCCCOc1cc(NC(=O)N[C@@H](C)c2ccccc2)ccc1OC | 780 nM | – |
| COc1ccc(NC(=O)N(CCO)[C@@H](C)c2ccccc2)cc1OCCCC(C)C | 323 nM | – |
| COc1ccc(NC(=O)N[C@@H](C)c2ccc(O)cc2)cc1OCCCC(C)C | 139 nM | – |
| CCCCCOc1ccc(OC)cc1NC(=O)N[C@@H](C)c1ccccc1 | – | inhibition (Homo sapiens [2]): inactive |
| CCCCCOc1ccccc1NC(=O)N[C@@H](C)c1ccccc1 | – | inhibition (Homo sapiens [2]): inactive |
| CCCCOc1cc(NC(=O)NCC(C)c2ccccc2)ccc1OC (configuration not stated) | – | inhibition (Homo sapiens [2]): inactive |
| CCCCCOc1cc(OC)ccc1NC(=O)N[C@@H](C)c1ccccc1 | – | inhibition (Homo sapiens [2]): inactive |
| C[C@H](NC(=O)Nc1cccnc1)c1ccccc1 | – | inhibition (Homo sapiens [3]): inactive |
| C[C@H](NC(=O)Nc1ccc(Cl)cc1)c1ccccc1 | – | inhibition (Homo sapiens [3]): inactive |
| CCCCCCCCCCOc1cc(NC(=O)N[C@@H](C)c2ccccc2)ccc1OC | – | inhibition (Homo sapiens [3]): inactive |
| COc1ccc(NC(=O)N[C@@H](C)c2cccc(O)c2)cc1OCCCC(C)C | 77 nM | – |
| COc1ccc(NC(=O)N[C@@H](C)c2ccccc2)cc1 | – | inhibition (Homo sapiens [3]): inactive |
| COc1ccc(NC(=O)N[C@@H](C)c2ccccc2)cc1O | – | inhibition (Homo sapiens [3]): 35.3% |
| COc1ccc(NC(=O)N(CCCO)[C@@H](C)c2ccccc2)cc1OCCCC(C)C | 223 nM | – |
| COc1ccc(N(C)C(=O)N[C@@H](C)c2ccccc2)cc1OCCCC(C)C | 540 nM | – |
| COc1ccc(NC(=O)N[C@@H](C)c2ccc(F)cc2)cc1OCCCC(C)C | 402 nM | – |
| C=C(C)COc1cc(NC(=O)N[C@@H](C)c2ccccc2)ccc1OC | 7900 nM | – |
| COc1cccc(NC(=O)N[C@@H](C)c2ccccc2)c1 | – | inhibition (Homo sapiens [3]): inactive |

| SMILES | IC50 [1] | further results |
| --- | --- | --- |
| COc1cc(NC(=O)N[C@@H](C)c2ccccc2)ccc1OCCNC(=O)OC(C)(C)C | – | inhibition (Homo sapiens [3]): inactive |
| COc1ccc(NC(=O)N[C@@H](C)c2ccccc2)cc1OCc1ccccc1 | – | inhibition (Homo sapiens [3]): 32.7% |
| COc1ccc(NC(=O)N[C@@H](C)c2ccccc2)cc1OCCC(C)C | 630 nM | – |
| CCCCCOc1cc(NC(=O)N[C@@H](C)c2ccccc2)cc(OC)c1 | 270 nM | – |
| COc1ccc(NC(=O)N(CC(O)CO)[C@@H](C)c2ccccc2)cc1OCCCC(C)C (some centres not stated) | 368 nM | – |
| COc1ccc(N(C)C(=O)N(C)[C@@H](C)c2ccccc2)cc1OCCCC(C)C | – | inhibition (Homo sapiens [3]): inactive |
| COc1ccc(NC(=O)N[C@@H](C)c2ccc(C#N)cc2)cc1OCCCC(C)C | 1260 nM | – |
| N=C(N)c1cc2ccc(OC(=O)c3cccs3)cc2s1 | 10 nM | – |
| COCCOc1cc(NC(=O)N[C@@H](C)c2ccccc2)ccc1OC | 2000 nM | – |
| COc1ccc(N(CCCO)C(=O)N[C@@H](C)c2ccccc2)cc1OCCCC(C)C | 1580 nM | – |
| CCOC(=O)COc1cc(NC(=O)N[C@@H](C)c2ccccc2)ccc1OC | 6200 nM | – |
| COc1ccc(NC(=O)N[C@@H](C)c2ccccc2)cc1OCC1CCCN(C)C1 (some centres not stated) | 3200 nM | – |
| COc1cc(NC(=O)N[C@@H](C)c2ccccc2)ccc1OCc1ccccc1 | – | inhibition (Homo sapiens [3]): inactive |
| COc1ccc(NC(=O)N[C@@H](C)c2ccc(Br)cc2)cc1OCCCC(C)C | 3390 nM | – |
| C#CCOc1cc(NC(=O)N[C@@H](C)c2ccccc2)ccc1OC | 8300 nM | – |
| CCCCOc1cc(NC(=O)N[C@@H](C)c2ccccc2)ccc1OC | 33 nM | – |
| COc1ccc(NC(=O)N[C@@H](C)c2ccccc2)cc1OCCN1CCCCC1 | 35500 nM | – |
| CCCCOc1cc(NC(=O)N2CCCCC2c2ccccc2)ccc1OC (configuration not stated) | – | inhibition (Homo sapiens [2]): inactive |
| CC#CCOc1cc(NC(=O)N[C@@H](C)c2ccccc2)ccc1OC | 1590 nM | – |
| COC(=O)c1ccc([C@H](C)NC(=O)Nc2ccc(OC)c(OCCCC(C)C)c2)cc1 | 535 nM | – |
| CCCCCOc1cc(NC(=O)N[C@@H](C)c2ccccc2)ccc1OC | 19 nM | – |
| COc1ccc(NC(=O)N[C@@H](C)c2ccc(C(=O)O)cc2)cc1OCCCC(C)C | 761 nM | – |
| COc1ccc(NC(=O)N(CCCN)[C@@H](C)c2ccccc2)cc1OCCCC(C)C | 7160 nM | – |
| CCCCCOc1cc(OC)c(NC(=O)N[C@@H](C)c2ccccc2)c(OC)c1 | – | inhibition (Homo sapiens [2]): inactive |
| C=CCOc1ccc(NC(=O)N[C@@H](C)c2ccccc2)cc1OC | – | inhibition (Homo sapiens [3]): inactive |

| SMILES | IC50 [1] | further results |
| --- | --- | --- |
| COc1ccc(NC(=O)N[C@@H](C)c2ccccc2)cc1OCC1CCCCC1 | 468 nM | – |
| COc1ccc(NC(=O)N(C)Cc2ccccc2)cc1OC | – | inhibition (Homo sapiens [3]): 43.8% |
| CCC#CCOc1cc(NC(=O)N[C@@H](C)c2ccccc2)ccc1OC | 244 nM | – |
| CCOC(=O)COc1ccc(NC(=O)N[C@@H](C)c2ccccc2)cc1OC | – | inhibition (Homo sapiens [3]): inactive |
| COc1ccc(NC(=O)N[C@@H](C)c2ccccc2)cc1OCCCC(C)C | 13 nM | IC50 [4]: 3.59 µg/mL (≈ 9.69 µM); inhibition (Homo sapiens [5]): inactive; IC50 [6]: 3.68 µg/mL (≈ 9.93 µM); inhibition (Homo sapiens [7]): inactive; inhibition [8]: inactive; inhibition (Homo sapiens [9]): 90%; inhibition (Homo sapiens [10]): inactive; inhibition [11]: inactive; IC50 [12]: 4.46 µg/mL (≈ 12 µM); inhibition (Homo sapiens [13]): 90%; inhibition [14]: 90%; inhibition (Homo sapiens [15]): inactive |
| COc1ccc(NC(=O)N[C@@H](C)c2ccc(C(F)(F)F)cc2)cc1OCCCC(C)C | – | inhibition (Homo sapiens [16]): inactive |
| CCCCCCOc1cc(NC(=O)N[C@@H](C)c2ccccc2)ccc1OC | 17 nM | – |
| CCCOc1cc(NC(=O)N[C@@H](C)c2ccccc2)ccc1OC | 353 nM | – |
| COc1ccc(NC(=O)N[C@H](C)c2ccccc2)cc1OC | – | inhibition (Homo sapiens [3]): 16.9% |
| COc1ccc(NC(=O)N[C@@H](C)c2ccc(C)cc2)cc1OCCCC(C)C | 327 nM | – |
| COc1ccc(NC(=O)N[C@@H](C)c2ccccc2)cc1OCCN1CCCC1 | – | inhibition (Homo sapiens [3]): inactive |
| C[C@H](NC(=O)Nc1ccccc1)c1ccccc1 | – | inhibition (Homo sapiens [3]): inactive |
| COc1cc(NC(=O)N[C@@H](C)c2ccccc2)ccc1O | – | inhibition (Homo sapiens [3]): 14.6% |
| CCCCCOc1cccc(NC(=O)N[C@@H](C)c2ccccc2)c1 | 3200 nM | – |
| COc1ccc(NC(=O)N(C)[C@@H](C)c2ccccc2)cc1OCCCC(C)C | 19 nM | – |
| CCCCOc1cc(NC(=O)NCCC(C)c2ccccc2)ccc1OC (configuration not stated) | – | inhibition (Homo sapiens [2]): inactive |
| COc1ccc(NC(=O)NCc2cccc3ccccc23)cc1OC | – | inhibition (Homo sapiens [3]): inactive |
| CCCCCCCCCCCCOc1cc(NC(=O)N[C@@H](C)c2ccccc2)ccc1OC | – | inhibition (Homo sapiens [3]): inactive |
| C=CCOc1cc(NC(=O)N[C@@H](C)c2ccccc2)ccc1OC | 1750 nM | – |
| COc1ccc(NC(=O)N[C@@H](C)c2ccc([N+](=O)[O-])cc2)cc1OCCCC(C)C | 1690 nM | – |
| CCCCCCCCOc1cc(NC(=O)N[C@@H](C)c2ccccc2)ccc1OC | 1290 nM | – |
| COc1ccc(NC(=O)N[C@@H](C)c2cccc(Br)c2)cc1OCCCC(C)C | 1320 nM | – |
| COc1ccc(NC(=O)N[C@@H](C)c2ccccc2)cc1OC | 50000 nM | – |
| COc1ccc(NC(=O)N[C@@H](C)c2ccccc2)cc1OCC(C)C | 870 nM | – |
| CCCCOc1cc(NC(=O)NC(CC)c2ccccc2)ccc1OC (configuration not stated) | 420 nM | – |
